Experiment [1] has as its system Rattus norvegicus. Kind of experiment: Antihypertensive effect in desoxycortisone acetate-induced hypertensive rat assessed as maximum decrease in mean arterial blood pressure at 5 mg/kg, ip after 6 hrs. Type of experiment: functional, Artery. Particulars: route intraperitoneal. The method in brief:
(§1)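 Hypertension induced by uninephrectomy plus DOCA 40 mg kg−1 sc twice weekly for up to six weeks, with 1.0% NaCl and 0.2% KCl in drinking water; sham rats got tap water. Compound given ip, and mean arterial blood pressure measured 6 h after dosing. Activity expressed as fall in MABP.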

The target of experiment [2] is T1, Type-1 angiotensin II receptor A (Rattus norvegicus) (UniProt P25095).
T1 sequence (whole entry): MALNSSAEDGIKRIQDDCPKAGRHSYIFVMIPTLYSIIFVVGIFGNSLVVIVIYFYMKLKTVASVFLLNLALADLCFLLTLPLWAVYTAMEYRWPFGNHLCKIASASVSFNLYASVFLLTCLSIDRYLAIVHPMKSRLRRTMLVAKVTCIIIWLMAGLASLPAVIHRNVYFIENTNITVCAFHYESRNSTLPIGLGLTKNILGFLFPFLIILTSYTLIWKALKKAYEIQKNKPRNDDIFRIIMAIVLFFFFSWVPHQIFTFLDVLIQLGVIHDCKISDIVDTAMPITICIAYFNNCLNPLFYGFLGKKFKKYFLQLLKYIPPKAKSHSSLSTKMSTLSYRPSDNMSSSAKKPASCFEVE
Description: (§2) Antagonist activity at AT1 receptor in rat aortic rings. The experiment is classed as functional. The method in brief: (§3)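 Isolated rat aortic ring in 10 ml bath of Krebs–Henseleit at 37 °C, pH 7.4, oxygenated, under 1 g tension. Ang II cumulative curve in 0.5-log steps (1 × 10−10 to 1 × 10−5), repeated after 15 min antagonist exposure at 1, 3 or 10 nmol. Response taken as % of maximal Ang II tension.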

For experiment [3], the system named is Rattus norvegicus. Description: Antihypertensive effect in desoxycortisone acetate-induced hypertensive rat assessed as maximum decrease in mean arterial blood pressure at 3 mg/kg, ip after 6 hrs. The experiment is classed as functional, Artery. Particulars: route intraperitoneal. Summed up:
as §1

Experiment [4] addresses T2, Type-1 angiotensin II receptor A (Rattus norvegicus, UniProt P25095).
T2 sequence (P25095 whole entry): T1 sequence (whole entry)
Described as §2. Type of experiment: functional. Particulars: read-out: pA2 (converted). Summed up: as §3

On to `CCCCc1nc(Cl)c(CO)n1Cc1ccc(-c2ccccc2-c2nnn[nH]2)cc1` [LOSARTAN], for which the Activity with Rattus norvegicus [1] came out at 58.3 mmHg. Moreover, in experiment [2], the pA10 is 7.1.

`CCCCc1nc2cc(S(=O)(=O)NC)ccc2n1Cc1ccc(-c2ccccc2C(=O)O)cc1`: the Activity in the experiment on Rattus norvegicus [3] was 52.5 mmHg. Moreover, the pA10 in experiment [2] worked out at 6.3. Besides, the Kb in experiment [4] was 126 nM.

`CCCCc1nc2cc(S(=O)(=O)O)ccc2n1Cc1ccc(-c2ccccc2C(=O)O)cc1`: the Activity in the experiment with Rattus norvegicus [3] is 44.7 mmHg. This compound displayed a pA10 in experiment [2] of 5.8. In experiment [4], the Kb was 251 nM.

As to `CCCCc1nc2cc(S(N)(=O)=O)ccc2n1Cc1ccc(-c2ccccc2C(=O)O)cc1`, the Activity with Rattus norvegicus [3] was determined as 51.4 mmHg. The same compound registered a pA10 in experiment [2] of 6.1. For the same compound, the Kb in experiment [4] is 200 nM.

`CCCCc1nc2cc(S(=O)(=O)NC(C)C)ccc2n1Cc1ccc(-c2ccccc2C(=O)O)cc1`: the Activity in the experiment with Rattus norvegicus [3] is on record as 51.7 mmHg. In experiment [2], this compound yielded a pA10 of 6.3. Also, in experiment [4], the Kb is 63.1 nM.

As to `CCCCNS(=O)(=O)c1ccc2c(c1)nc(CCCC)n2Cc1ccc(-c2ccccc2C(=O)O)cc1`, the Activity in the experiment with Rattus norvegicus [3] is listed as 47.6 mmHg. In experiment [2], this compound came in with a pA10 of 6.2. Besides, in experiment [4], the Kb is 100 nM.

For the compound `CCCCc1nc2cc(S(=O)(=O)NC(C)(C)C)ccc2n1Cc1ccc(-c2ccccc2C(=O)O)cc1`, the Activity in the experiment with Rattus norvegicus [3] was determined as 62.4 mmHg. This compound returned a pA10 in experiment [2] of 5.4. In addition, the Kb in experiment [4] is 3.98 nM.

`CCOc1nc2cccc(C(=O)O)c2n1Cc1ccc(-c2ccccc2-c2nnn[nH]2)cc1`: in the experiment on Rattus norvegicus [1], the Activity came out at 56.2 mmHg. Moreover, the pA10 in experiment [2] is 6.7. Besides, in experiment [4], the Kb was 3.16 nM.

Take `CCCCc1nc2cc(S(=O)(=O)NCCC)ccc2n1Cc1ccc(-c2ccccc2C(=O)O)cc1`: in the experiment with Rattus norvegicus [3], the Activity was 50.2 mmHg. Besides, the pA10 in experiment [2] stood at 6.4. In experiment [4], the Kb is 79.4 nM.

`CCCCc1nc2cc(S(=O)(=O)NC3CCCCC3)ccc2n1Cc1ccc(-c2ccccc2C(=O)O)cc1`: in the experiment with Rattus norvegicus [3], the Activity is reported as 64.4 mmHg. Also, the pA10 in experiment [2] is 5.7. Moreover, the Kb in experiment [4] was 12.6 nM.

Consider `CCCCc1nc2cc(S(=O)(=O)NCC)ccc2n1Cc1ccc(-c2ccccc2C(=O)O)cc1`, for which the Activity in the experiment with Rattus norvegicus [3] was 49.9 mmHg. Also, the pA10 in experiment [2] was 6.2. The Kb in experiment [4] is 79.4 nM.

As to `CCCCc1nc2ccccc2n1Cc1ccc(-c2ccccc2C(=O)O)cc1`, in experiment [2], the pA10 amounted to 6.7. Further, in experiment [4], the Kb was 3.16 nM.

For the origin of these results see ChEMBL document CHEMBL1139262, “Design, synthesis, and evaluation of 5-sulfamoyl benzimidazole derivatives as novel angiotensin II receptor antagonists” (Bioorg Med Chem, 2008).
